Assay results gathered from unrelated publications.
Compare with care: the assays were run in different laboratories.
Target: Activated CDC42 kinase 1 (TNK2, Homo sapiens, UniProt Q07912)

Structure (SMILES) | test | setting | remaining binding [%]
CN(CCCC(F)(F)F)c1nccc(-c2cnn3ncccc23)n1 | binding | 1 µM | 83
O=C(c1ccc(Nc2ncc(Cl)c(-c3ccc(Cl)s3)n2)cc1)N1CCC(N2CCCC2)CC1 | binding, competition with immobilised ligand | 1 µM | 44
CCC(=O)N[C@H]1CC[C@@H](C(=O)N(C)c2ccc(-c3nc4ccccc4o3)cc2)C1 | cell-free assay, competition with immobilised ligand | 1 µM | 84
CCN(CC)Cc1cc(Nc2ccnc3cc(Cl)ccc23)ccc1O | cell-free assay, competition with immobilised ligand | 10 µM | 100
Cc1c(NC(=O)c2cc(C(N)=O)nc3cc(F)ccc23)c(C(F)(F)F)nn1Cc1ccc(C#N)cc1 | cell-free assay, competition with immobilised ligand | 1 µM | 71
CNC(=O)[C@@H]1CC[C@@H](n2c(-c3ccc4cnccc4c3)nc3ccc(C(=O)NCc4cccc(C(N)=O)c4)cc32)C1 | binding, competition with immobilised ligand | 1 µM | 100
O=C(NC[C@@H]1[C@H]2CN(C(=O)OCc3cc(C(F)(F)F)cc(C(F)(F)F)c3)C[C@@H]12)c1ccc2[nH]nnc2c1 | cell-free assay, competition with immobilised ligand | 1 µM | 100
C[C@@H]1CCN(c2nccc(-c3cnn4ncccc34)n2)C1 | binding | 1 µM | 100
CCN(CC)CCNC(=O)c1c(C)[nH]c(/C=C2\C(=O)Nc3ccc(F)cc32)c1C | cell-free assay, competition with immobilised ligand | 0.1 µM | 93
C[C@@H]1CN(c2cc(-c3n[nH]c4ccc(OC5(C)CC5)cc34)ncn2)C[C@H](C)O1 | cell-free assay, competition with immobilised ligand | 0.1 µM | 79
COc1cc2ncnc(Nc3ccc(F)c(Cl)c3)c2cc1OCCCN1CCOCC1 | cell-free assay, competition with immobilised ligand | 0.1 µM | 100
COc1ncc2cc3ccccc3nc2c1C#N | cell-free assay, competition with immobilised ligand | 5 µM | 95
COc1cnc(Nc2cccc(S(N)(=O)=O)c2)nc1N1CCN(c2ccccc2)C(=O)C1 | binding, competition with immobilised ligand | 1 µM | 100
Cc1cnn2ncc(-c3ccnc(N(C)C)n3)c2c1 | binding | 1 µM | 100
O=C(NCCCN1CCOCC1)c1ccc(Nc2ncc(Cl)c(-c3ccc(Cl)s3)n2)cc1 | binding, competition with immobilised ligand | 1 µM | 53
COc1cc(-c2cn(C3CCc4c(F)cccc4N(CC(F)(F)F)C3=O)nn2)ccc1-n1cnc(C)c1 (centres unmarked) | cell-free assay, competition with immobilised ligand | 1 µM | 100

Structure (SMILES) | test | setting | remaining binding [%]
O=C(c1ccc(Nc2nccc(-c3cc4ccccc4s3)n2)cc1)N1CCC(N2CCCC2)CC1 | binding, competition with immobilised ligand | 1 µM | 62
FC(F)(F)Oc1cccc(-c2cnc3ccc(-c4ccncc4)nn23)c1 | binding, competition with immobilised ligand | 5 µM | 79
CNC(=O)c1cc(Oc2ccc(NC(=O)Nc3ccc(Cl)c(C(F)(F)F)c3)cc2)ccn1 | cell-free assay, competition with immobilised ligand | 0.1 µM | 100
c1cnn2ncc(-c3ccnc(N4CCC45COC5)n3)c2c1 | binding | 1 µM | 74
O=C(Nc1c[nH]nc1C(=O)NC1CCNCC1)c1cc(F)cc(F)c1 | binding, competition with immobilised ligand | 1 µM | 100
C[C@@H](c1ccc(-n2cnc3c(N)ncnc32)cc1)N1CCc2nn(C)c(Cc3ccccc3)c2C1=O | binding, competition with immobilised ligand | 0.1 µM | 82
CS(=O)(=O)CCNCc1ccc(-c2ccc3ncnc(Nc4ccc(OCc5cccc(F)c5)c(Cl)c4)c3c2)o1 | cell-free assay, competition with immobilised ligand | 10 µM | 93
N[C@@H]1CCN(c2nccc(-c3cnn4ncccc34)n2)C1 | binding | 1 µM | 100
Cc1nc(Nc2ncc(C(=O)Nc3c(C)cccc3Cl)s2)cc(N2CCN(CCO)CC2)n1 | cell-free assay, competition with immobilised ligand | 0.1 µM | 4
COc1ccnn2ncc(-c3ccnc(N(C)C)n3)c12 | binding | 1 µM | 100
C[C@H](c1ccc(F)cc1)N(Cc1cccc(C(=O)O)c1)C(=O)c1cnc2ccccc2c1 | cell-free assay, competition with immobilised ligand | 1 µM | 100
CN1CC[C@H](c2c(O)cc(O)c3c(=O)cc(-c4ccccc4Cl)oc23)[C@H](O)C1 | cell-free assay, competition with immobilised ligand | 10 µM | 74
c1ccc(N2CCN(Cc3nc4ccccc4[nH]3)CC2)nc1 | binding, competition with immobilised ligand | 1 µM | 100
Cc1c(-c2ccccc2)oc2c(C(=O)OCCN3CCCCC3)cccc2c1=O | cell-free assay, competition with immobilised ligand | 10 µM | 94
CN(C)c1ncc(F)c(-c2cnn3ncccc23)n1 | binding | 1 µM | 77
Cc1cc(C)c(-n2ccn3nc(-c4cccnc4)cc23)cc1NC(=O)c1cc(C#N)cc(S(F)(F)(F)(F)F)c1 | cell-free assay, competition with immobilised ligand | 0.1 µM | 83.6
